Data from article PMC11005929 (Diabetes, Metabolic Syndrome and Obesity, 2024).

Legend:
db/db mice = assay: Glucose-lowering effect of repeated administration in db/db mice; format: in vivo, mouse
DIO mice = assay: Repeated administration in diet-induced obesity; format: in vivo, mouse; settings: s.c. once daily (DR10627 3, 10, 30 nmol/kg; liraglutide 80 nmol/kg)
Outline: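 Male C57BL/6 mice, 7 weeks old, kept 11 weeks on a 60% kcal fat diet; those at 42.2–48.7 g were randomised (n=10/group). Standard-diet mice served as normal controls. Dosed s.c. once daily at 5 mL/kg for 57 days. Body weight and food intake were recorded after dosing, and weight change and cumulative intake were calculated. Mean ± SD.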

[1] = test system: non-diabetic participants; settings: 2-year treatment, SCALE trials; cited from earlier work
[2] = Phase 3 trial; cited from earlier work

Compound	blood glucose level before administration on D28 (db/db mice; 50 nmol/kg s.c. once daily, n=10, mean ± SD, vehicle 33.6 ± 6.4)	blood glucose levels after treatment on D1 (db/db mice; first s.c. dose (DR10627 2, 6, 18 nmol/kg; liraglutide 50 nmol/kg))	body weight from D5 to D57 compared to the vehicle (DIO mice)	weight loss [1]	rate of antitaspoglutide antibodies detection [2]
CCCCCCCCCCCCCCCC(=O)N[C@@H](CCC(=O)NCCCC[C@H](NC(=O)[C@H](C)NC(=O)[C@H](C)NC(=O)[C@H](CCC(N)=O)NC(=O)CNC(=O)[C@H](CCC(=O)O)NC(=O)[C@H](CC(C)C)NC(=O)[C@H](Cc1ccc(O)cc1)NC(=O)[C@H](CO)NC(=O)[C@H](CO)NC(=O)[C@@H](NC(=O)[C@H](CC(=O)O)NC(=O)[C@H](CO)NC(=O)[C@@H](NC(=O)[C@H](Cc1ccccc1)NC(=O)[C@@H](NC(=O)CNC(=O)[C@H](CCC(=O)O)NC(=O)[C@H](C)NC(=O)[C@@H](N)Cc1c[nH]cn1)[C@@H](C)O)[C@@H](C)O)C(C)C)C(=O)N[C@@H](CCC(=O)O)C(=O)N[C@@H](Cc1ccccc1)C(=O)N[C@H](C(=O)N[C@@H](C)C(=O)N[C@@H](Cc1c[nH]c2ccccc12)C(=O)N[C@@H](CC(C)C)C(=O)N[C@H](C(=O)N[C@@H](CCCNC(=N)N)C(=O)NCC(=O)N[C@@H](CCCNC(=N)N)C(=O)NCC(=O)O)C(C)C)[C@@H](C)CC)C(=O)O [liraglutide]	27.0 ± 3.9 mM	decreased significantly	significantly reduced	5–10%	–
taspoglutide	–	–	–	–	49%
